# Hits are enriched below; roughly 0.44% of the tested compounds scored in any of these assays.
# PglD DTNB: inhibitors of Campylobacter jejuni PglD acetyltransferase | purified PglD enzyme, DTNB colorimetric CoA detection | inhibition, % at 12.5 µM | hit rate 0.098% among 360,000 | AID 602405; in the data active = inhibition above about 16%, passing the limit was not always enough; inconclusive = no clear call, values can overlap the other calls
# RAD54 branch: RAD54 (human) branch migration inhibition. Q92698. RAD54 Holliday junction branch migration, FAM/BHQ fluorescence. inhibition, % at 10.4 µM. hit rate 0.14% among 360,000. AID 602329;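 active = mean normalized replicate activity at least 40 and at least half of replicates scoring 40 or more; inconclusive = only one of the two criteria met; inactive = mean below 40 and under half of replicates reaching 40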;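 note: 0% = median of neutral control wells and 100% = median of positive control wells; inhibitors cause a drop in the FAM fluorescence signal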
# ERp5 inh: inhibitors of human ERp5. Q15084. ERp5 insulin aggregation, absorbance 650 nm, 90 min. inhibition, % at 9.99 µM. hit rate 0.05% among 350,000;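 active = mean replicate inhibition above about 25%, with every replicate also reaching it, limit read from the data, passing the limit was not always enough; inconclusive = only one of those two criteria met; inactive = neither criterion met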
# Target sequence (Q15084 whole entry, looked up): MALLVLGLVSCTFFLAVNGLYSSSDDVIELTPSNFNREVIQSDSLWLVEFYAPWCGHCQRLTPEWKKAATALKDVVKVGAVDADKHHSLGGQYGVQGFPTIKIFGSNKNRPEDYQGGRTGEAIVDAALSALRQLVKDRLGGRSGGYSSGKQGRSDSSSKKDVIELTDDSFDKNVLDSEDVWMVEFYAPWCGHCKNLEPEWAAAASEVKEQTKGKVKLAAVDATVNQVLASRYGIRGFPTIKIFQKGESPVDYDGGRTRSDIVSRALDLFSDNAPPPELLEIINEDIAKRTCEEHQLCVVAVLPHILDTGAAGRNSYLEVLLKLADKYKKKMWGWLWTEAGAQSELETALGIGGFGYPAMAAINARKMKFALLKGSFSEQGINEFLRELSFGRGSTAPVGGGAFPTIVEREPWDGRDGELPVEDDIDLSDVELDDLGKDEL
# FN deposition inh: fibronectin deposition inhibition; inhibition, % at 12.6 µM; AID 743247; AH1F fibroblasts, Alexa488-fibronectin deposition fluorescence, overnight; hit rate 0.086% among 350,000;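 active = mean inhibition across replicates of 30% or more, regardless of how many single replicates reach that level; inconclusive = mean under 30% yet at least half of replicates reach 30%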;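 note: positive control wells lacked labelled fibronectin entirely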
#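 Assay system: AH1F fibroblast monolayer, labelled fibronectin deposition. Amount: 10000 cells per well. Also added: labelled fibronectin 24 nM. Compound: single-point pinned compound. Incubation: cell attachment 1 h, compound and FN exposure overnight. Detection: fluorescence after three HBSS washes, excitation 485 nm, emission 525 nm. Read-out: inhibition of fibronectin deposition signal.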
# S100A4 inh HTS: blocks human S100A4 binding to myosin IIA peptide; S100A4/TAMRA-MyoIIA peptide fluorescence polarization; inhibition, % at 10.7 µM; hit rate 0.14% among 360,000;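 active = mean inhibition of at least 70% across replicates, with every replicate also reaching that level; inconclusive = mean inhibition reaches 70% but some replicates fall short; inactive = mean inhibition below 70%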
#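 Test system: S100A4 monomer protein. Medium: HEPES buffer with Ca2+, pH 7.2. Reagent: fluorescent myosin IIA peptide, 5 nM. Compound dosing: single-point compound testing. Timing: 5 min between mix addition and reading. Benchmarks: DMSO neutral and TFP positive wells.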
# PDI inh: inhibitors of human protein disulfide isomerase | PDI insulin aggregation turbidity, A650, 90 min | inhibition, % at 10 µM | hit rate 0.052% among 350,000;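 active = mean inhibition across replicates of 30% or more, whatever share of single replicates reach that level; inconclusive = mean inhibition below 30% while every single replicate reaches 30%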
# PglD confirm: confirmation of Campylobacter jejuni PglD acetyltransferase inhibitors; shares compounds with PglD DTNB; AID 743156; 320 tested, under 10 active; inhibition, % at 20 µM; Purified C. jejuni PglD, DTNB absorbance 412 nm;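 active = mean inhibition across replicates of at least 20% with every single replicate also at 20% or more; inconclusive = mean inhibition at least 20% but some replicate falls below 20%; inactive = mean inhibition under 20% and not all replicates reach it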;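 note: initial rate of CoA release by acetyl transfer from AcCoA to the UDP-4-amino sugar; 0% = median of neutral control wells and 100% = median of positive control wells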
# * hit, by the source's call; ? = inconclusive; / = no result shown.
SMILES,PglD DTNB,RAD54 branch,ERp5 inh,FN deposition inh,S100A4 inh HTS,PDI inh,PglD confirm
CC=Cc1ccc2n(c1=O)C[C@H]1N[C@@H]2[C@@H](C(=O)NC2CCCCC2)[C@@H]1CO (mixture of isomers),-1,10,-3,-9,0,/,/
CCNC(=O)CC1C(=O)N(c2ccccc2)C(=O)N1Cc1ccc(OC)cc1 (stereo unspecified),33*,4,/,-6,/,-1,0
O=C(OCC(=O)N1CCCC1)c1cnc(Cl)c(Cl)c1,25*,-1,4,1,-3,5,-11
CCn1c(SCc2nc3sc(C(=O)O)c(C)c3c(=O)[nH]2)nc2ccccc21,28*,-3,/,/,/,-23,47*
CS(=O)(=O)Nc1cccc(NC(=O)c2cccc3c(-c4cccnc4)coc23)c1,35*,2,/,/,/,-10,1
CC(C)Oc1cc(F)ccc1-c1cc(C(=O)Nc2cccc(C(F)(F)F)c2)[nH]n1,24*,-4,-8,2,-9,4,-12
C[C@H](CO)N1C[C@H](C)[C@@H](CN(C)Cc2ccc(-c3ccccc3)cc2)Oc2ccc(NC(=O)CCCN(C)C)cc2C1=O,-1,11,0,-4,-1,/,/
COc1ccc(Nc2ncnc3ccccc23)c(OC)c1,6,6,/,-6,/,0,/
OC(COc1ccccc1)CN1CCN(CC(O)COc2ccccc2)CC1 (stereo unspecified),/,/,-1,10,-4,-4,/
Nc1ccc(-c2cnc(-c3ccc(N)cc3)nc2)cc1,31*,-11,/,/,/,4,3
NC(=O)CC(NC(=O)c1ccc(Cl)cc1)C(=O)NCCc1ccc(S(N)(=O)=O)cc1 (stereo unspecified),23*,-12,3,-10,-2,3,0
COc1cc(NC(=O)Cc2nn(C)c(=O)c3ccccc23)cc(OC)c1,21*,-1,/,/,/,3,-5
O=C(O)CSc1nc2sc3c(c2c(=O)n1Cc1ccccc1)CCCCC3,-3,3,2,-6,1,-1,/
CCN1C(=O)C(=O)c2cc(C)ccc21,-1,-2,-3,5,37,20,/
Cc1ccc(CN2[C@@H]3c4ccccc4C[C@@H]3OCCS2(=O)=O)cc1,2,3,0,-9,-2,0,/
CN1[C@@H]2c3ccc(-c4ccc(F)cc4)c(=O)n3C[C@@H]2[C@@H](CO)[C@@H]1C(=O)NCC1CC1,-3,13,-3,/,0,/,/
Cc1ccc(S(=O)(=O)N2CC3(C)CN(S(=O)(=O)c4ccc(C)cc4)CC(C)(C2)C3O)cc1 (stereo unspecified),5,-8,10,1,2,-2,/
O=C(Oc1coc(CSc2nnc(NC(=O)C3CC3)s2)cc1=O)c1c(F)cccc1F,63*,-1,6,3,4,-1,4
CCC(=O)N(C)C[C@@H]1Oc2cc(C#CC3CCCC3)ccc2S(=O)(=O)N([C@H](C)CO)C[C@@H]1C,-1,-7,3,-23,-24,/,/
CCS(=O)(=O)N[C@H]1CC[C@H](CC(=O)Nc2ccc(-c3ccccc3)cc2)O[C@@H]1CO,5,-14,-1,-40,2,/,/
N#Cc1ccc(-c2ccc([C@@H]3[C@@H](CO)N4C(=O)CN(C(=O)C5CC5)C[C@@H]34)cc2)cc1,/,/,10,/,10,/,/
O=C(CSc1ccccc1)NCCc1ccc(F)cc1,76*,-12,5,-16,-3,1,-1
COc1cc(/C=N\NC(=O)c2ccc(C)nc2)ccc1OC(=O)c1cccc(F)c1,29*,3,-3,0,-3,-14,-7
COc1ccc2cc3[n+](cc2c1O)CCc1cc2c(cc1-3)OCO2,/,/,2,-11,4,/,/
CN1C(=O)C(CC(=O)NC2CCCCC2)SC1=Nc1ccccc1 (stereo unspecified),54*,6,2,-3,-2,-1,8
O=C(O)/C(=C\c1ccc(Br)cc1)NC(=O)c1cccs1,25*,2,5,1,-2,2,2
CC(C)c1ccc(NC(=O)CSc2nnc(CN3CCOCC3)n2C)cc1,99*,-5,-1,0,4,1,-3
O=C1NC(Cc2ccccc2)c2nc3ccccc3c(=O)n2-c2ncccc21 (stereo unspecified),-3,-2,5,-3,-2,1,/
COC(=O)NCc1ccc(CNC(=O)OC)cc1,-5,6,/,/,/,1,/
C[C@@H]1CN([C@H](C)CO)C(=O)c2cc(-c3cccc(C#N)c3)cnc2O[C@H]1CN(C)Cc1cccnc1,2,-3,1,-3,1,/,/

# Screening data from PubChem.
